Results of several laboratories.
Each line is one published result; the experiments were not run side by side.
Target: Serine/threonine-protein kinase 32B (STK32B, Homo sapiens, UniProt Q9NY57)

Compound	read-out	method	concentration	remaining binding [%]
C[C@@H](c1cccc(C#N)c1)n1cc(Cl)cc(C(N)=O)c1=N	cell-free assay	competition with immobilised ligand	1 µM	100
C[C@@H]1CCN(c2nccc(-c3cnn4ncccc34)n2)C1	binding	–	1 µM	89
CCC(=O)N[C@H]1CC[C@@H](C(=O)N(C)c2ccc(-c3nc4ccccc4o3)cc2)C1	cell-free assay	competition with immobilised ligand	1 µM	98
c1cncc(-c2cccc(Nc3nccc(NC4CCCCC4)n3)c2)c1	binding	competition with immobilised ligand	10 µM	100
COc1cnc(Nc2cccc(S(N)(=O)=O)c2)nc1N1CCN(c2ccccc2)C(=O)C1	binding	competition with immobilised ligand	1 µM	90
FC(F)(F)Oc1cccc(-c2cnc3ccc(-c4ccncc4)nn23)c1	binding	competition with immobilised ligand	5 µM	97
CO[C@@H](C)c1c(Nc2ccc([C@H](N(C)C(=O)C3CCS(=O)(=O)CC3)C(F)(F)F)cc2)cnc2cc(Cl)nn12	cell-free assay	competition with immobilised ligand	1 µM	89
CC1CCCN1c1nccc(-c2cnn3ncccc23)n1 (stereo not drawn)	binding	–	1 µM	100
Nc1ncc2c(n1)-c1c([nH]c3ccc(C#CC4CC4)cc13)CCCC2	binding	competition with immobilised ligand	1 µM	100
Cc1cnc(Nc2ccc(C(=O)N3CCC(N4CCCC4)CC3)cc2)nc1-c1cc2ccccc2s1	binding	competition with immobilised ligand	1 µM	100
CS(=O)(=O)N1CCCC(NC(=O)[C@H](CCC2CCCCC2)NC(=O)c2ccc(CNC(=O)c3cnc4ccccn34)cc2)C1 (stereo partly drawn)	cell-free assay	competition with immobilised ligand	0.1 µM	93
C[C@@H](c1ccc(-n2cnc3c(N)ncnc32)cc1)N1CCc2nn(C)c(Cc3ccccc3)c2C1=O	binding	competition with immobilised ligand	0.1 µM	99
c1cnn2ncc(-c3ccnc(N4CCC45COC5)n3)c2c1	binding	–	1 µM	93
O=C(c1ccc(Nc2nccc(-c3cc4ccccc4s3)n2)cc1)N1CCC(N2CCCC2)CC1	binding	competition with immobilised ligand	1 µM	100
CN(C)c1ncc(F)c(-c2cnn3ncccc23)n1	binding	–	1 µM	100
Cc1c(NC(=O)c2cc(C(N)=O)nc3cc(F)ccc23)c(C(F)(F)F)nn1Cc1ccc(C#N)cc1	cell-free assay	competition with immobilised ligand	1 µM	100
CN(CCCC(F)(F)F)c1nccc(-c2cnn3ncccc23)n1	binding	–	1 µM	87
O=C(c1ccc(Nc2ncc(Cl)c(-c3ccc(Cl)s3)n2)cc1)N1CCC(N2CCCC2)CC1	binding	competition with immobilised ligand	1 µM	100
O=C(NCC1CCOCC1)c1n[nH]cc1NC(=O)c1c(F)cccc1F	binding	competition with immobilised ligand	1 µM	77
O=C1NC(c2ccccn2)Sc2ccccc21 (stereo not drawn)	cell-free assay	competition with immobilised ligand	1 µM	100
N[C@@H]1CCN(c2nccc(-c3cnn4ncccc34)n2)C1	binding	–	1 µM	96
